Drawing on ChEMBL document CHEMBL1157537 (J Med Chem, 2008), this text covers Activity and Efficacy for 1 molecule.

Structures are written as SMILES. Active and inactive are the calls of the source. The calls are words filed in the database; no cut-off is given here.

Assay [1] is filed under the species Rattus norvegicus. Briefly: Progestational activity in estrone-treated ovariectomized rat assessed as reduction of breast alveolar bud proliferation. The class given is functional, organism-based. The procedure, abridged:
(§1)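 Ovariectomized rats were treated with estrone, alone or combined with test progestin, and compared with vehicle and estrone-only groups. Endpoints were uterine epithelial cell height, vaginal epithelial thickness and mammary alveolar bud proliferation.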

The subject of assay [2] is Rattus norvegicus. Briefly: Inhibition of ovulation in rat assessed as reduction in number of ova at 0.25 to 2.0 mg/kg, po for 5 days. The class given is functional, organism-based. The procedure, abridged:
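Female rats (n = 6 per group) received vehicle or progestin for 5 days at 0.25, 1.0 or 2.0 mg/kg. The number of ova per rat and the number of rats ovulating were then determined.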

Assay [3] has as its target T1, Androgen receptor (Homo sapiens) (UniProt P10275).
T1 sequence (whole entry): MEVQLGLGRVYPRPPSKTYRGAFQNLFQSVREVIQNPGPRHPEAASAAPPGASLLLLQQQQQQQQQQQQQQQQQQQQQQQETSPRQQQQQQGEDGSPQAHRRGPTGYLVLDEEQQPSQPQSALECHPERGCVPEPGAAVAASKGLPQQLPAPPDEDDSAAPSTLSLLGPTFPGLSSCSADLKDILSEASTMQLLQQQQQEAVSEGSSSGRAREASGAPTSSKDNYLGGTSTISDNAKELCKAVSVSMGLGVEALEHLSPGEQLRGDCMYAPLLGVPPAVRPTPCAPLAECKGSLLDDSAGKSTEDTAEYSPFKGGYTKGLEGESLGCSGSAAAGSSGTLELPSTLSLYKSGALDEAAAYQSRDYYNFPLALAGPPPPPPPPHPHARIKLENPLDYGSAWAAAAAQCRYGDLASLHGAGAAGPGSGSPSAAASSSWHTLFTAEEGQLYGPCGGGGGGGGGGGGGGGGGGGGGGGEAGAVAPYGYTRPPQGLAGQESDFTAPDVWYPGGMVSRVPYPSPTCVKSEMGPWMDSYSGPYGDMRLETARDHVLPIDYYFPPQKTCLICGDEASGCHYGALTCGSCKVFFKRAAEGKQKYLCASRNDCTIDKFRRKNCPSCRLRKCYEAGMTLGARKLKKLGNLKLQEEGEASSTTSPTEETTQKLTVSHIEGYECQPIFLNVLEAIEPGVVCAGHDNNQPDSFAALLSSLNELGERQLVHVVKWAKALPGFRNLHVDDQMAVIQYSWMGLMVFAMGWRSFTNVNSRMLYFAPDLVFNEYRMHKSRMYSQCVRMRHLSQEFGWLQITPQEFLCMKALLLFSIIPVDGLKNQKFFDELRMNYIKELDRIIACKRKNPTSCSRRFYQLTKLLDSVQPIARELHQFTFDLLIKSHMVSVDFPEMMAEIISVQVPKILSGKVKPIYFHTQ
Briefly: Agonist activity at human androgen receptor relative to dihydrotestosterone. The class given is functional.

For assay [4], the species on record is Rattus norvegicus. Briefly: Progestational activity in estrone-treated ovariectomized rat assessed as effect on uterine epithelial cell height. The class given is functional, organism-based. The gist of the method: as §1
Assay [5] deals with T2, Glucocorticoid receptor (Homo sapiens) (UniProt P04150).
T2 sequence (whole entry): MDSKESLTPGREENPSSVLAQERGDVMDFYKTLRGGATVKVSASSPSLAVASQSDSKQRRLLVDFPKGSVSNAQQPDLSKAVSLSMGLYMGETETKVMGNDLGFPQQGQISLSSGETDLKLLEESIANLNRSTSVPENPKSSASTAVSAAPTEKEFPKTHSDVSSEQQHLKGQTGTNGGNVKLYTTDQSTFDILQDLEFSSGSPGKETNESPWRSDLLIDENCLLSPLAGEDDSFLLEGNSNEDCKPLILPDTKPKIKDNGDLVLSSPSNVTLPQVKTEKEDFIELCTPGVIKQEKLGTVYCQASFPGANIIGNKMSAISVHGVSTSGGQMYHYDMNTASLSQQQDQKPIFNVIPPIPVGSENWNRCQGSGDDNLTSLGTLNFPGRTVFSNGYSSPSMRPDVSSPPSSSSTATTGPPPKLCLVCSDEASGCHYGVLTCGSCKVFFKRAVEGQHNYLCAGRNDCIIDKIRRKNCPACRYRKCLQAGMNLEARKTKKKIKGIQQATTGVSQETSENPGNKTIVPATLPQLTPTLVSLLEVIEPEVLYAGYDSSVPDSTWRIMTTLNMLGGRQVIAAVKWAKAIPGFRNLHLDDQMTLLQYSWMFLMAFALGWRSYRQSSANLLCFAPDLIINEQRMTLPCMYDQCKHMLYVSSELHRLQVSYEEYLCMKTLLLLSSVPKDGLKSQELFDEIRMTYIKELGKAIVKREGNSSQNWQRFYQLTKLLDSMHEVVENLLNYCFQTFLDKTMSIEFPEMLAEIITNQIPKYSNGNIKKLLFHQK
Description: Agonist activity at human glucocorticoid receptor relative to Dexamethasone. The class given is functional.

Assay [6] has as its target T3, Mineralocorticoid receptor (Homo sapiens) (UniProt P08235).
T3 sequence (whole entry): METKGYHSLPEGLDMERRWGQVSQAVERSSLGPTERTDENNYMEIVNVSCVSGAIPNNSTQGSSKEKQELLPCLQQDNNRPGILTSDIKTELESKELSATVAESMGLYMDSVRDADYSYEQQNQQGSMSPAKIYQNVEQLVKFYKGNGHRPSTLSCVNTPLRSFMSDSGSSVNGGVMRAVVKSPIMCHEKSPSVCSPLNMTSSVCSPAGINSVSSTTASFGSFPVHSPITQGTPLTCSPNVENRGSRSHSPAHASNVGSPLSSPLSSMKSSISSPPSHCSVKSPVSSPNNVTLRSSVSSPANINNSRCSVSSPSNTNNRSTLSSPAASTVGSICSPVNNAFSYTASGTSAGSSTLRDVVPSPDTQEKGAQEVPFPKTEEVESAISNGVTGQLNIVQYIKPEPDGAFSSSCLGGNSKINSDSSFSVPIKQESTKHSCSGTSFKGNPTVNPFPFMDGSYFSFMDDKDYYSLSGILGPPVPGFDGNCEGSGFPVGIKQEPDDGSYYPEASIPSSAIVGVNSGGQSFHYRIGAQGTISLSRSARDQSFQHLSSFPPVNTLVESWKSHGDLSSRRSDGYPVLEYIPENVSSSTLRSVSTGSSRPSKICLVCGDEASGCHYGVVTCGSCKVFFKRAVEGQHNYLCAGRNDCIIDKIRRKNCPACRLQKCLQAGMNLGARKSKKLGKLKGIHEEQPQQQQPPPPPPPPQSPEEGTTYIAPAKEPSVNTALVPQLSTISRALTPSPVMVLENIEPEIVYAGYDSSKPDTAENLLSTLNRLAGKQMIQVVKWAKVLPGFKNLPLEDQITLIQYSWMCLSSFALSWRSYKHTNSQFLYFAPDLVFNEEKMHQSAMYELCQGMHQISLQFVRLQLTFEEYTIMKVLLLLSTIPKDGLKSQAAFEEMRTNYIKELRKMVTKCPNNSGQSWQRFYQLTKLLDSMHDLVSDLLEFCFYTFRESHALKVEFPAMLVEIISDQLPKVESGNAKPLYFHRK
Briefly: Agonist activity at human mineralocorticoid receptor relative to aldosterone. The class given is functional.

Assay [7] concerns the target T2, Glucocorticoid receptor (Homo sapiens). Description: Antagonist activity at human glucocorticoid receptor relative to Dexamethasone. The class given is functional.
For assay [8], the target named is T3, Mineralocorticoid receptor (Homo sapiens). Description: Antagonist activity at human mineralocorticoid receptor relative to aldosterone. The class given is functional.

Consider `CC1=C[C@@H]([C@@H]2Oc3c(F)cc(F)cc3-c3ccc4c(c32)C(C)=CC(C)(C)N4)CCC1` (stereo in doubt; (-)-5c), for which the result in assay [1], in assay [2] and in assay [4] was Active. Moreover, the Efficacy in assay [3] came out at 177%; in assay [5] it was 6%; in assay [6] it was 8%; in assay [7] it was 92%; in assay [8], 93%.
